Laboratory results reported in ChEMBL document CHEMBL1157180 (Bioorg Med Chem, 2008).
Calls of active or inactive are those of the source. The rule behind the calls is not given here.

How the values were obtained:
[1] = target: T1, Muscarinic acetylcholine receptor M1 (Rattus norvegicus, UniProt P08482); experiment: Displacement of [3H]Quinuclidinyl benzilate from muscarinic M1 receptor in Wistar rat cortex synaptosomal membrane
T1 sequence (P08482 whole entry): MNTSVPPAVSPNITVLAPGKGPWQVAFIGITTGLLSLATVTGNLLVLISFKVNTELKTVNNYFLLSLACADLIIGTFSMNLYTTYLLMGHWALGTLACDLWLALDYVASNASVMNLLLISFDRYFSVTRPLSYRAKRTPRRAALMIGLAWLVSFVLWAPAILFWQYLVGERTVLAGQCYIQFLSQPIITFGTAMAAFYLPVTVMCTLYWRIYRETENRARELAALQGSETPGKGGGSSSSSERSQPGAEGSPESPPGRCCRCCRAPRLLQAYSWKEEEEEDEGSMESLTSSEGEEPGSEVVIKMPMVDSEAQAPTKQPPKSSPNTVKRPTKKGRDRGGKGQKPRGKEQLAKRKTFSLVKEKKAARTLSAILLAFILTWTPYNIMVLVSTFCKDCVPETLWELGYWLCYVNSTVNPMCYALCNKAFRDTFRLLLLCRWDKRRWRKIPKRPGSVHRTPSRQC

Rattus norvegicus [2] = species: Rattus norvegicus; experiment: Antiamnesic activity in Wistar rat assessed as reversal of scopolamine-induced memory loss by passive avoidance test; type: functional, organism-based
Rattus norvegicus [3] = species: Rattus norvegicus; experiment: Reversal of scopolamine-induced memory and learning impairment in Wistar rat assessed as transfer latency for 90 seconds by plus maze test; type: functional, organism-based
In short: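 Elevated plus maze in male Wistar rats, 30 min after treatment, given scopolamine alone or test agent plus scopolamine; controls got 0.9% saline. Each rat is placed at the end of an open arm facing away from the centre. Transfer latency (TL) is the time to enter an enclosed arm. Day 1 has 90 s exploration (TL1, learning) and day 2 is a retest of the same rats (TL2, memory).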

Rattus norvegicus [4] = species: Rattus norvegicus; experiment: Reversal of scopolamine-induced spartial working memory loss in Wistar rat assessed by Y maze task; type: functional; parameters: concentration or dose not given beside the values
In short: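 Male Wistar rats (200–250 g, n = 8) receive test agent with scopolamine and explore the Y-maze 30 min later. Arm entries, including returns, are recorded visually. An alternation is successive entries into all three arms on overlapping triplets. % alternation = actual alternations/(total entries − 2) × 100, compared against the scopolamine-only group.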

Rattus norvegicus [5] = experiment: Acute toxicity in orally dosed Wistar rat after 1 week; type: organism-based; details: in vivo, po, 168 h
In short: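 Rats, 8 per group, fasted 16 h, then given the compounds orally at various doses. Animals observed for 1 week after dosing, with deaths recorded daily.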

Compound | IC50 [1] | Ki [1] | Activity (Rattus norvegicus [2]) | Activity (Rattus norvegicus [3]) | Activity (Rattus norvegicus [4]) | Activity (Rattus norvegicus [5])
Cc1ccc(S(=O)(=O)N2CCOC(C3=CCCN(C)C3)C2)cc1 (stereo unspecified) | 61 µM | 14 µM | Active | Active | 62% | Non-toxic
CN1CCC=C(C2CN(S(=O)(=O)c3ccccc3)CCO2)C1 (stereo unspecified) | 90 µM | 27 µM | Active | Active | 60% | Non-toxic
CN1CCC=C(C2CN(S(=O)(=O)c3ccc(Cl)cc3)CCO2)C1 (stereo unspecified) | 0.92 µM | 0.26 µM | Active | Active | 64% | Non-toxic
CN1CCC=C(C2CN(S(=O)(=O)c3ccc([N+](=O)[O-])cc3)CCO2)C1 (stereo unspecified) | 208 µM | 64 µM | Active | – | – | Non-toxic
CN1CCC=C(C2CN(S(=O)(=O)c3cccc([N+](=O)[O-])c3)CCO2)C1 (stereo unspecified) | 201 µM | 62 µM | Active | – | – | Non-toxic
CN1CCC=C(C2CN(S(=O)(=O)c3ccc(C(C)(C)C)cc3)CCO2)C1 (stereo unspecified) | 19 µM | 4 µM | Active | Active | 61% | Non-toxic
CN1CCC=C(C2CN(S(=O)(=O)c3cc(Cl)ccc3Cl)CCO2)C1 (stereo unspecified) | 115 µM | 35 µM | Active | – | 59% | Non-toxic
CN1CCC=C(C2CN(S(=O)(=O)c3ccccc3[N+](=O)[O-])CCO2)C1 (stereo unspecified) | 314 µM | 96 µM | Active | – | – | Non-toxic
